# Bioassay records (PubChem)
# The list is not random: actives were taken first. Their share in the collection is about 3.6%.
# Beta apoptosis – inhibitors of cytokine-induced beta cell apoptosis, primary screen, luminescence | INS-1E cytokine-induced death, ATP luminescence, 48 h; percent of positive-control rescue, neutral wells zero | protection from apoptosis, % (concentration not given with the values) | actives 0.8% (n = 300,000) | AID 435005, 2010;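 active = Every replicate reaches about 75%, or at least half do and their mean reaches it too, limit read from the data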;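 note: 0% = cytokine-treated negative control wells and 100% = positive control rescue; higher means more ATP so stronger rescue from cytokine killing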
# SKKanGAS inh – S. pyogenes SKKanGAS growth inhibitors in kanamycin, primary screen, streptokinase expression inhibitor project, SKKanGAS strain, BacTiter-Glo luminescence; 6 h; inhibition, % at 7.5 µM; actives 1.3% (n = 300,000);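 active = mean replicate score, as percent of positive control median, at least 50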;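 note: strain carries kanamycin resistance gene driven by streptokinase promoter and grows in 40 µg/ml kanamycin; loss of luminescence reflects streptokinase promoter inhibition or plain growth inhibition; 0% = median of DMSO wells and 100% = positive control at its reference dose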
# HIF act – HIF pathway transcriptional activators, primary screen, cell-based, U2OS HRE-luciferase, luminescence. activation, % at 7.5 µM (by protocol). actives 0.32% (n = 300,000). U2OS HRE-luciferase reporter; normalized: DMSO 0%, desferrioxamine 100%;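 active = mean activation of at least 10% of the iron chelator positive control signal, with at least half of replicates also reaching 10%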
# PfHsp90 yeast 2 – growth inhibition of PfHsp90-expressing yeast, primary screen, antimalarial PfHsp90 inhibitor project, S. cerevisiae, BacTiter-Glo luminescence, single point, set 2; actives 0.32% (n = 310,000); inhibition, % at 9.4 µM; BacTiter-Glo ATP, 48 h; yeast lacking PDR1 and PDR3 efflux regulators;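 active = every replicate shows inhibition above about 80%, whatever the replicate mean, limit read from the data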;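 note: 0% = DMSO neutral controls and 100% = 20 µM radicicol positive controls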
# CSC inhib – cancer stem cell viability inhibitors, primary screen, luminescence; actives 1.1% (n = 300,000); inhibition, % at 7.5 µM; cancer stem cell-like cells viability; AID 2717, 2010; in the data active = inhibition above about 75%; tested in HMLE shEcad cells
# T cruzi inh – inhibitors of intracellular T. cruzi growth, primary screen, luminescence, NIH3T3 host cells; actives 1.4% (n = 300,000); inhibition, % (no concentration beside the values); T. cruzi beta-gal in NIH3T3, 90 h; AID 1885, 2009;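 active = mean inhibition across valid replicates above about 55%, limit read from the data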;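 note: signal also drops with host cell toxicity which is not excluded here; 0% = plate median of DMSO wells and 100% = zero luminescence signal; higher percent means less beta-gal luminescence so fewer parasites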
#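 assay system = mouse NIH/3T3 fibroblasts infected with β-gal-expressing T. cruzi Tulahuen C4 | input = 5,000 NIH/3T3 host cells per well | buffer or medium = DMEM plus 2% FBS | timing = 3 h host attachment, then at least 90 h co-culture | measured by = GalScreen luminescence, 60 min | evaluation = luminescence reflecting intracellular parasite burden, expressed as percent inhibition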
# * marks the source's active call; other numbers are inactive results; ? = inconclusive; · = not tested or not shown.
SMILES,Beta apoptosis,SKKanGAS inh,HIF act,PfHsp90 yeast 2,CSC inhib,T cruzi inh
Cc1cc(C)c(C)c(S(=O)(=O)N2CCC(C(=O)N3CCN(c4ccc(F)cc4)CC3)CC2)c1C,·,·,·,1.6,·,·
C/C(CC(C)(C)C1CCCCC1)=N\NC(N)=S,·,-5.9,0.1,-190.1,·,55.8*
CCOC(=O)/C(C#N)=C\C1=C(N2CCOCC2)CC(C)(C)OC1,1.8,0.6,-0.1,16.9,-11.9,4.6
CCOC(=O)c1c(O)cc(C)cc1Nc1ccccc1,-0.2,51.1*,-0.8,8.6,-1.3,12.3
Cc1nc(SCc2nc3cc(Cl)c(F)cc3[nH]2)c2oc3ccccc3c2n1,15.6,·,·,-10.8,·,·
[O-]/[N+](=N\Nc1ccc(Cl)cc1)c1ccccc1,·,·,·,10.3,·,·
COc1ccc([C@H]2/C=C\CN(S(=O)(=O)c3ccc4ccccc4c3)[C@@H](C)C(=O)N2Cc2ccc(F)cc2)cc1,9.8,3.4,0.0,·,12.8,59.2*
O=C(CN1C(=O)NC2(CCCCCC2)C1=O)Nc1ccccc1[N+](=O)[O-],-2.1,·,·,15.3,4.8,·
O=C(Nc1c2c(nn1-c1ccccc1)CS(=O)C2)c1ccco1 (stereo not drawn),-4.9,-3.4,-0.3,11.3,-2.0,-3.5
Cc1nc(C)c(C(=O)N/N=C/c2cc(Br)ccc2O)s1,80.5*,90.6*,28.9*,-17.9,65.9,23.0
Cc1ccc(N(CC(=O)NCCc2ccc(F)cc2)S(=O)(=O)c2ccc(Cl)c([N+](=O)[O-])c2)c(C)c1,7.4,6.7,0.1,-10.2,79.9*,27.4
CN(C(=O)CSc1nnc(-c2ccc(OC(F)F)cc2)n1N)C1CCS(=O)(=O)C1 (stereo not drawn),·,6.3,-0.2,-5.9,-15.9,-3.3
COc1cc(C(=O)NNC(=O)CNC(=O)C2CCCCC2)ccc1OC(C)C,-2.6,·,·,4.2,0.9,·
Cc1ccc(S(=O)(=O)NCC(=O)OCC(=O)N2N=C(c3ccc(Cl)cc3)CC2c2ccco2)cc1C (stereo not drawn),7.1,70.1*,-0.1,11.5,-17.6,-10.1
Cc1ccc(-c2csc(NC(=O)c3c(C)noc3C)n2)cc1C,5.7,·,·,-18.5,15.2,·
C/C(Cn1nnc([N+](=O)[O-])n1)=N\NC(=O)c1ccncc1,-3.0,10.2,1.0,7.4,-17.6,57.3*
O=C(Nc1cccc(Cl)c1N1CCCC1)c1ccc(Br)o1,-3.9,70.3*,-0.3,-15.8,30.1,26.3
CCCCn1c(NC(=O)c2ccc(Br)o2)c(S(=O)(=O)c2ccccc2)c2nc3ccccc3nc21,-16.4,24.8,·,-2.5,40.0,·
O=C1/C(=C\c2cc(Br)cc(Br)c2O)SC(=S)N1Cc1ccccc1,0.0,78.5*,0.4,26.3,77.5*,7.8
C=CC[C@H](CC(=O)N(CCO)Cc1ccccc1)C(=O)N[C@@H](COC(=O)[C@@H](CC=C)Cc1ccc(F)cc1)Cc1c[nH]c2ccccc12,-3.1,·,·,-12.9,25.9,·
COC(=O)C1CCN(C2CC(=O)N(c3cc(C)cc(C)c3)C2=O)CC1 (stereo not drawn),-3.7,7.6,-0.1,105.3*,-4.0,-31.1
COc1cc(/C=N/NC(=O)c2cccc(N3CCCC3=O)c2)ccc1O,-1.0,0.4,0.2,-2.6,12.2,-14.1
Cc1ccccc1N=C1SC(CC(=O)Nc2ccc3ccccc3c2)C(=O)N1Cc1ccccn1 (stereo not drawn),3.3,34.1,-0.7,-20.2,78.1*,41.5
COc1ccc(S(=O)(=O)Nc2ccc3c(c2)C(=O)N([C@H](C)CO)C[C@H](C)[C@@H](CN(C)S(=O)(=O)c2c(C)noc2C)O3)cc1,3.5,·,·,7.8,-17.0,·
O=C1CN(S(=O)(=O)c2cc(Br)ccc2Br)CCN1,-0.6,·,·,6.1,-12.9,·
SMILES,Beta apoptosis,SKKanGAS inh,HIF act,PfHsp90 yeast 2,CSC inhib,T cruzi inh
Cn1cc(CNC(=O)c2cc(COc3ccc4c(c3)CCCC4)on2)cn1,4.1,-4.9,0.6,16.0,-2.9,-7.3
CN1CCN(c2ccc(CNS(=O)(=O)Cc3cccc(C(F)(F)F)c3)cc2)CC1,86.5*,-9.0,0.7,·,43.8,-2.6
CCC(C)NS(=O)(=O)c1ccc(S(=O)(=O)N(CCc2ccc(OC)c(OC)c2)Cc2cccs2)cc1 (stereo not drawn),51.9,18.2,-0.8,14.3,19.1,57.2*
O=[N+]([O-])c1cc(C(F)(F)F)ccc1NCCc1c[nH]c2ccccc12,1.8,23.3,-61.6,20.1,99.2*,25.1
CCc1ccccc1NC(=O)c1ccc([N+](=O)[O-])s1,21.2,-0.3,-1.3,16.1,14.8,59.7*
COc1cc(OC)cc(-c2cc3nc4c(c(N5CCN(c6ncccn6)CC5)n3n2)CCCC4)c1,16.2,?,0.1,-34.1,-5.7,60.2*
O=C(CNc1ccccc1)N/N=C/c1c(O)ccc2ccccc12,83.5*,101.4*,-1.2,-14.4,57.3,10.7
O=C(O)c1cccc(C(=O)O)n1,·,1.2,0.0,·,·,-18.8
CC(C)Oc1ccc(CNCCC2(C(C)C)CCOC(C)(C)C2)cc1 (stereo not drawn),0.9,2.8,-0.1,-11.3,9.7,68.4*
Cc1cc(NCc2ccccn2)n2nc(C)c(-c3ccc(Cl)cc3)c2n1,38.7,81.1*,·,1.9,76.7*,·
O=C(Nc1ccc(N2CCN(C(=O)c3ccco3)CC2)c(Cl)c1)c1c(F)c(F)c(F)c(F)c1F,2.5,50.1*,-15.7,14.4,7.6,48.7
Cc1cccc(C)c1OCC(=O)Nc1ccccc1N1CCCCC1,-8.0,85.7*,-0.1,-39.4,39.1,27.4
Fc1ccccc1NC(=S)NCCc1cccc(Cl)c1,1.3,·,·,-9.4,10.0,·
O=C(c1cc(-c2cccs2)nc2ccccc12)N1CCN(c2ccccc2O)CC1,4.4,68.2*,-0.2,-34.9,-2.0,6.8
CC(=O)c1ccc2noc(-c3ccccc3)c2c1,-11.2,-6.4,1.1,4.9,-14.7,9.9
COc1ccc(-c2c(-c3ccc(O)cc3O)n[nH]c2C(F)(F)F)cc1,-2.7,-16.8,-0.2,3.8,31.0,-3.0
CCOc1ccc(/C=N/Nc2cc(N3CCOCC3)nc(C)n2)c(O)c1,-3.5,65.5*,-0.6,-11.6,4.3,-11.6
NC(=O)CN(c1ccc([N+](=O)[O-])cc1)S(=O)(=O)c1ccccc1,-2.7,2.2,0.1,-2.6,-11.2,7.4
O=C(/C=C/c1ccccc1)NC(NC(=S)Nc1ccc(Cl)cc1Cl)C(Cl)(Cl)Cl (stereo not drawn),26.7,76.0*,0.8,29.1,110.3*,77.8*
CCCCCC(=O)NNC(=S)NC(C)=O,-2.7,8.7,0.4,-2.2,0.5,-8.3
Cc1cc(NC2CCCCC2)nc(NCc2ccccc2)n1,104.4*,-3.8,-0.3,-8.8,16.0,57.5*
CCn1cc(CN2CCC(n3nccc3NC(=O)c3ccccc3OC)CC2)cn1,-1.3,9.2,-0.2,8.7,-8.0,33.4
